# Screens from PubChem.
# Hits are enriched below; roughly 5.9% of the tested compounds scored in any of these assays.
# Pyk2 oligo antag = blocks oligomerization of human Pyk2 in cells; Q293 cells, Pyk2 FERM NanoBiT luminescence; stronger effect = lower value; z-score (the deposit names both 25 µM and 10 µM); actives 0.83% (n = 99,000);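 active means Z-score of -3 or lower, scaled per plate to the spread of control and sample wells; inactive means z-score above -3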;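 further: negative z-score means lost luminescence so less FERM oligomerization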
# Measles CPE = protection of cells from measles virus. Measles virus-infected cells, CPE protection, absorbance. protection (pct of control), % at 4 µM. actives 1.5% (n = 140,000). AID 841; in the data active means protection mostly above about 24%, no sharp cut-off; inactive means mostly below about 26%
# HIV Rev-RRE inh = inhibitors of HIV-1 Rev-RRE RNA interaction | inhibition, % at 8 µM | AID 704 | actives 0.79% (n = 97,000) | P05866 | Rev peptide-RRE RNA binding, FRET;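 active means inhibition above the screen-wide mean plus 3 SD, cut at about 35% in these data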;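 further: 0% = median DMSO wells and 100% = median Neomycin B control wells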
# Target sequence (P05866 whole entry, looked up): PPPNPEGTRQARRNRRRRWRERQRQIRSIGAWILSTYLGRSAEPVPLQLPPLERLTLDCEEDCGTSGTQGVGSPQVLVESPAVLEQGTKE
#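 Test system: labelled RRE RNA duplex and labelled Rev peptide. Times: 5 min compound–RNA preincubation, then 15 min with peptide, 25 °C. Doses: single-dose 8 µM. Measured by: FRET, excitation 480 nm, emission 540 nm donor and 671 nm acceptor. Measure: % inhibition of FRET ratio versus controls.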
# hDAT+cocaine = human DAT dopamine uptake with cocaine, either direction; actives 1.3% (n = 110,000); Q01959; AID 449768; LLC-PK1 hDAT cells, [14C]-dopamine uptake with cocaine IC80; actives deviate in either direction; B-score at 10 µM;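 active means Z score or B-score, a plate-position-corrected score, falls beyond the plate's 99.7% confidence bounds, in either direction; inactive means both scores lie inside the 99.7% bounds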;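 further: scored against the spread of the other compound wells on the same plate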
# Phagocyt inh = blocks phagocytosis by macrophages. J774A.1 macrophage IgG-bead phagocytosis, imaging. inhibition, % at 5 µM. actives 0.07% (n = 110,000). AID 1029;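 active means inhibition above the mean of the plate negative controls plus 5 SD, cut at about 13% in these data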;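 further: phagocytic index as fraction of beads internalized from green versus red external bead signal; plate controls were DMSO negative control for no effect and cytochalasin-D positive control for full effect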
# Cav3 T inh = blocks human Cav3.2 T-type calcium channel; AID 449739; Cav3.2-expressing cells, Fluo-4 calcium fluorescence FDSS; stronger effect = lower value; B-score at 10 µM; actives 4% (n = 100,000); O95180;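 active means single-dose well whose peak fluorescence ratio is a statistical outlier from its plate by either plate-standardised score or position-corrected B-score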
# An asterisk follows results filed as active; . = not tested or not shown; [ ] = dose if it differs, or a comment.
SMILES,Pyk2 oligo antag,Measles CPE,HIV Rev-RRE inh,hDAT+cocaine,Phagocyt inh,Cav3 T inh
C=CCN1C(=O)C(Cc2ccc(Br)cc2)S/C1=N\N=C\c1ccco1 (configuration not stated),1.1,5,2,-0.52,.,0.73
O=C(c1sc2cc(F)ccc2c1Cl)N1CCN(c2ccccc2)CC1,.,5,.,.,-10,.
Cc1cc(/C=C2\SC(=S)N(Cc3ccco3)C2=O)c(C)n1-c1cccnc1,-0.82,17,95*[fluorescence artefact?],.,.,.
O=C(Cn1c(C(=O)NCC2CCCO2)cc2sccc21)c1ccccc1 (configuration not stated),-1.3,3,3,0.15,-2,-0.76
CSc1cccc(NC(=O)CN(C2CCCCC2)S(C)(=O)=O)c1,-0.63,4,5,0.15,-1,-5.1*
O=C(CSCc1ccc(Cl)cc1)Nc1cccc(C(=O)Nc2ccccc2C(=O)O)c1,-0.93,4,11,-0.75,0,-6.9*
Cc1ccc(S(=O)(=O)c2ccc(Cl)cc2)cc1S(=O)(=O)N1CCOCC1,-0.55,1,.,-0.59,0,-3.6*
COc1cccc(Oc2cncnc2-c2ccc(OC)cc2O)c1,-1.8,.,10,0.69,0,-3.9*
O=C(c1cccc(N2C(=O)C3CC=CCC3C2=O)c1)N1CCCCCC1 (configuration not stated),0.7,12,-4,-8.8*,.,1.1
COc1ccccc1NC(=O)C1=C(C)Nc2nc(-c3cccs3)nn2C1c1cccc(O)c1 (configuration not stated),-2.3,13,8,.,-1,.
Cc1ccc(Cl)cc1NC1=C/C(=N\S(=O)(=O)c2cccs2)c2ccccc2C1=O,-4.4*,5,5,-3.5*,1,.
COc1cc(NS(=O)(=O)c2ccc(C)c(C)c2)c(OC)cc1Cl,-1.6,4,15,0.72,.,-6.6*
CCOC(=O)C1=NN(C(=O)Nc2cccc(C(F)(F)F)c2)C2C(=O)N(c3cccc(C(F)(F)F)c3)C(=O)C12 (configuration not stated),0.48,8,6,0.96,0,-5.7*
O=C(c1cc(-c2ccccc2)nc2ccccc12)N1N=C(C(F)F)CC1(O)C(F)F (configuration not stated),-1.6,14,-20,2.9*,-2,-0.61
CN(C(=O)c1ccc(C(=O)N(C)C2CCCCC2)cc1)C1CCCCC1,.,.,6,.,.,.
O=c1nc(-c2ccccc2)c2cc(Cl)ccc2[nH]1,-0.08,4,2,0.013,0,.
O=C(COC(=O)c1cc(-c2ccccc2)nc2ccccc12)Nc1ccc2c(c1)OCO2,.,4,.,.,0,.
CC(=O)CSc1nnc(-c2ccc(S(=O)(=O)N3CCC(C)CC3)cc2)o1,0.48,.,-4,-0.81,.,0.038
Cc1ccc(C)c2[nH]c(=O)c(CN(Cc3ccco3)C(=O)Nc3ccccc3)cc12,-0.51,18,6,0.085,0,-6*
O=C(c1ccc(COc2ccc3c(c2)CCC3)o1)N1CCN(c2ccccc2)CC1,0.63,.,11,0.97,.,-3.2
COc1cccc(C2NC(=O)NC(C)=C2C(=O)OCCSC)c1OC (configuration not stated),1.1,.,4,0.39,.,-0.013
Cc1ccc(C2C(C(=O)c3ccco3)=C(O)C(=O)N2c2nnc(C)s2)cc1 (configuration not stated),-0.46,24,48*,-0.35,.,-0.22
CC1(C)OC(=O)N(c2ccccc2)C12C=Cc1cc(Br)ccc1O2 (configuration not stated),-0.65,10,9,-0.49,5,-6.2*
CC(CC(=O)NCC1CCCO1)c1ccccc1 (configuration not stated),.,3,.,.,-8,.
COc1cc(CC(=O)NNC(=O)c2cc(C)oc2C)cc(OC)c1OC,0.17,11,.,.,-2,.
Cc1cccc(N(CC(=O)NCCSCc2ccco2)S(=O)(=O)c2ccccc2)c1,0.26,4,3,-0.39,.,-4.1*
O=C(NCc1ccco1)c1ccc2c(=O)n(Cc3ccco3)c(SCC(=O)N3CCCC3)nc2c1,-0.35,2,-1,2.2*,0,-0.27
CN(C)c1nc(NCc2ccccc2)nc(SCC(=O)Nc2ccc(Cl)c(Cl)c2)n1,0.51,9,6,-0.21,.,-4.1*
O=c1[nH]c(=O)n(-c2ccccc2)c2c1C(C(F)(F)F)(C(F)(F)F)N=C(CCC1CCCCC1)N2,-3.6*,8,.,.,-8,.
